The source made the active and inactive calls. No cut-off for these calls is given here.
Tests used:
Lactuca sativa [1] = test: Phytotoxicity against Lactuca sativa (lettuce) assessed as growth inhibition of root length measured 5 days post treatment; type: functional, organism-based
In short: (§1)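 Lettuce or tomato seeds were grown for 5 days on one filter-paper sheet in 90 mm dishes. The medium was aqueous 10^-2 M MES adjusted to pH 6.0 with NaOH. Compounds were taken from DMSO stocks and diluted into buffer (5 μL DMSO/mL), giving final levels of 1, 0.5, 0.1, 0.05 and 0.01 mM. Root length was acquired automatically. EC50 came from a constant-slope sigmoidal dose-response fit versus log concentration.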

Allium cepa [2] = test: Phytotoxicity against Allium cepa (onion) assessed as growth inhibition of root length measured 7 days post treatment; type: functional, organism-based; conditions: for IC50: 168 h
In short: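 Onion seeds germinated in 90 mm Petri dishes on one filter-paper sheet, in aqueous 10^-2 M MES buffer brought to pH 6.0 with NaOH. Compounds were dissolved in DMSO and diluted into buffer (5 μL DMSO/mL) to test concentrations of 1, 0.5, 0.1, 0.05 and 0.01 mM. Root length was recorded after 7 days by automated image acquisition. EC50 was derived from a constant-slope sigmoidal fit on a log concentration scale.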

Solanum lycopersicum [3] = test: Phytotoxicity against Solanum lycopersicum (tomato) assessed as growth inhibition of root length measured 5 days post treatment; type: functional, organism-based; in short: as §1
Lepidium sativum [4] = test: Phytotoxicity against Lepidium sativum assessed as growth inhibition of root length measured 4 days post treatment; type: functional, organism-based; conditions: for IC50: 96 h
In short: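 Cress bioassay run over 4 days in 90 mm Petri dishes with one filter-paper sheet. Seeds were in aqueous 10^-2 M MES buffer at pH 6.0, set with 1 M NaOH. DMSO stocks were diluted into buffer at 5 μL/mL to final concentrations of 1, 0.5, 0.1, 0.05 and 0.01 mM. Root length was recorded by an automated system. Values were fitted to a constant-slope sigmoidal curve against log concentration to obtain EC50.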

Lactuca sativa [5] = test: Phytotoxicity against Lactuca sativa (lettuce) assessed as growth inhibition of root length at 5 uM measured 5 days post treatment; type: functional; conditions: 120 h, read-out: GI
In short: (§2)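 Seeds germinated in Petri dishes on one filter-paper sheet, in aqueous solution buffered with 10^-2 M MES and brought to pH 6.0 with NaOH. Compounds were dissolved in DMSO, then diluted into buffer (5 μL DMSO/mL). Root length was recorded by automated image acquisition with statistical analysis.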

Solanum lycopersicum [6] = test: Phytotoxicity against Solanum lycopersicum (tomato) assessed as growth inhibition of root length at 1 uM measured 5 days post treatment; type: functional; conditions: 120 h, read-out: GI; in short: as §2
Allium cepa [7] = test: Phytotoxicity against Allium cepa (onion) assessed as growth inhibition of root length at 1 uM measured 7 days post treatment; type: functional; conditions: 168 h, read-out: GI
Lactuca sativa [8] = test: Phytotoxicity against Lactuca sativa (lettuce) assessed as growth inhibition of root length at 1 to 5 uM measured 5 days post treatment; type: functional, organism-based; in short: as §2
Allium cepa [9] = test: Phytotoxicity against Allium cepa (onion) assessed as growth inhibition of root length at 1 to 5 uM measured 7 days post treatment; type: functional, organism-based; in short: as §2
Solanum lycopersicum [10] = test: Phytotoxicity against Solanum lycopersicum (tomato) assessed as growth inhibition of root length at 1 to 5 uM measured 5 days post treatment; type: functional, organism-based; in short: as §2
Lepidium sativum [11] = test: Phytotoxicity against Lepidium sativum assessed as growth inhibition of root length at < 1 uM measured 4 days post treatment; type: functional, organism-based

Row | SMILES | growth inhibition (GI) (Lactuca sativa [1]) | growth inhibition (GI) (Allium cepa [2]) | growth inhibition (GI) (Solanum lycopersicum [3]) | growth inhibition (GI) (Lepidium sativum [4]) | inhibition of growth at 5 µM (Lactuca sativa [5]) [%] | inhibition of growth at 1 µM (Solanum lycopersicum [6]) [%] | inhibition of growth at 1 µM (Allium cepa [7]) [%] | growth inhibition (GI) (Lactuca sativa [8]) | growth inhibition (GI) (Allium cepa [9]) | growth inhibition (GI) (Solanum lycopersicum [10]) | growth inhibition (GI) (Lepidium sativum [11]) | IC50 (Allium cepa [2]) [nM] | IC50 (Lepidium sativum [4]) [nM] | IC50 (Solanum lycopersicum [3]; 120 h) [nM]
1 | O=C1C(c2ccccc2)Oc2ccc(F)cc2N1O (stereo not drawn) | Active | Active | Active | Active |  |  |  |  |  |  |  |  |  | 
2 | CCCCC(=O)ON1C(=O)COc2ccc(F)cc21 | Active | Active | Active | Active |  |  |  |  |  |  |  |  |  | 
3 | CCCC1Oc2ccc(Cl)cc2N(O)C1=O (stereo not drawn) | Active | Active | Active | Active |  |  |  |  |  |  |  |  |  | 
4 | CCCC1Oc2c(Cl)cccc2N(O)C1=O (stereo not drawn) | Active | Active | Active | Active |  |  |  |  |  |  |  |  |  | 
5 | CCC1Oc2c(Cl)cccc2N(O)C1=O (stereo not drawn) | Active | Active | Active | Active |  |  |  |  |  |  |  |  |  | 
6 | CCCCC(=O)ON1C(=O)COc2ccc(Cl)cc21 [6-Cl-4-Val-D-DIBOA] | Active | Active | Active | Active | 50 | 50 | 90 | Active | Active | Active | Active | 200 | 60 | 
7 | CCC(=O)ON1C(=O)COc2c(Cl)cccc21 | Active | Active | Active | Active |  |  |  |  |  |  |  |  |  | 
8 | O=C1C(c2ccccc2)Oc2ccc(Cl)cc2N1O (stereo not drawn) | Active | Active | Active | Active |  |  |  |  |  |  |  |  |  | 
9 | CCC1Oc2ccc(Cl)cc2N(O)C1=O [6-Cl-2-Et-D-DIBOA] | Active | Active | Active | Active |  |  | 60 |  |  |  | Active | 1600 | 400 | 2300
10 | O=C1C(c2ccccc2)Oc2c(Cl)cccc2N1O (stereo not drawn) | Active | Active | Active | Active |  |  |  |  |  |  |  |  |  | 
11 | CCCON1C(=O)COc2ccc(Cl)cc21 [6-Cl-4-Pr-D-DIBOA] | Active | Active | Active | Active | 50 | 50 | 50 | Active | Active | Active |  | 200 | 60 | 
12 | CCC(=O)ON1C(=O)COc2ccc(F)cc21 | Active | Active | Active | Active |  |  |  |  |  |  | Active |  |  | 
13 | CCC1Oc2ccc(F)cc2N(O)C1=O [6-F-2-Et-D-DIBOA] | Active | Active | Active | Active |  |  | 50 |  |  |  |  | 1300 | 1000 | 

From ChEMBL document CHEMBL3046968, “Combined strategy for phytotoxicity enhancement of benzoxazinones” (J Agric Food Chem, 2010)
